ChEMBL document CHEMBL1152863, “Synthesis, HIV-RT inhibitory activity and SAR of 1-benzyl-1H-1,2,3-triazole derivatives of carbohydrates” (Eur J Med Chem, 2009)

Experiments:
[1] = molecular target: Human immunodeficiency virus type 1 reverse transcriptase (Human immunodeficiency virus 1) (UniProt Q72547); test: Inhibition of polymerase activity of HIV1 recombinant reverse transcriptase expressed in Escherichia coli at 50 uM
Summary of the method: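 Single-concentration test: compounds at 50 on recombinant HIV-1 RT (66 kDa, E. coli-expressed from pUC12N, Sephadex G-25 fraction) polymerase activity. 50 mM Tris-HCl pH 7.8, 6 mM MgCl2, 1 mM DTT, 50 mM KCl, dTTP with [3H]dTTP, poly(rA)·oligo(dT) template-primer, 1 U enzyme; 30 min at 37 °C; TCA precipitation onto filters, incorporated 3H by scintillation counting.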

[2] = Cytotoxicity against african green monkey Vero cells after 72 hrs by MTT assay; assay type: cell-based; details: chlorocebus sabaeus
Summary of the method: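 Vero cells grown in DMEM with 5% FBS, penicillin/streptomycin, 37 °C, 5% CO2; monolayers of about 10^4 cells exposed to several compound concentrations for 72 h. MTT solution (1 mg/mL) then added to assess viability. CC50 obtained by linear regression of dose-response curves; duplicates, at least three independent experiments.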

[3] = molecular target: Human immunodeficiency virus type 1 reverse transcriptase (Human immunodeficiency virus 1, UniProt Q72547); test: Inhibition of polymerase activity of HIV1 recombinant reverse transcriptase expressed in Escherichia coli
Summary of the method: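 Recombinant HIV-1 RT (66 kDa) expressed in E. coli from plasmid pUC12N, partly purified by Sephadex G-25; compounds tested at different concentrations (0.01-50). Reaction: 50 mM Tris-HCl pH 7.8, 6 mM MgCl2, 1 mM DTT, 50 mM KCl, dTTP plus [3H]dTTP, poly(rA)·oligo(dT), 1 U enzyme; 37 °C, 30 min; stopped with ice-cold 5% TCA/pyrophosphate, filter-collected, 3H counted by scintillation.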

| inhibition [1] [%] | IC50 [3] [µM] | Compound | CC50 at 72 h [2] [µM] |
| --- | --- | --- | --- |
| 3 |  | Cc1c(C(=O)O[C@H]2[C@H]3OC(C)(C)O[C@H]3O[C@@H]2[C@H]2COC(C)(C)O2)nnn1Cc1ccccc1 | 3530 |
| 28.8 |  | Cc1c(C(=O)OC[C@H]2O[C@@H]3OC(C)(C)O[C@@H]3[C@H]3OC(C)(C)O[C@H]32)nnn1Cc1ccccc1 | 123 |
| 35.9 |  | Cc1c(C(=O)O[C@H]2[C@H](O)[C@@H](CO)OC(O)[C@@H]2O)nnn1Cc1ccccc1 (some centres not stated) | 1800 |
|  |  | Cc1cn([C@H]2C[C@H](N=[N+]=[N-])[C@@H](CO)O2)c(=O)[nH]c1=O [ZIDOVUDINE] | 126 |
| 33.2 |  | Cc1c(C(=O)OC[C@H]2O[C@@H](O)[C@H](O)[C@@H]2O)nnn1Cc1ccccc1 | 1170 |
| 64.7 | 5 | Cc1c(C(=O)O[C@@H]2[C@H]3OC(C)(C)O[C@H]3O[C@@H]2[C@H]2COC(C)(C)O2)nnn1Cc1ccccc1 | 208 |
| 47.9 |  | Cc1c(C(=O)OC[C@@]23OC[C@H]4OC(C)(C)O[C@H]4[C@@H]2OC(C)(C)O3)nnn1Cc1ccccc1 | 3380 |
| 14 |  | Cc1c(C(=O)O[C@H]2[C@@H](O)[C@H](O)O[C@H](CO)[C@H]2O)nnn1Cc1ccccc1 | 1440 |
| 45.6 |  | Cc1c(C(=O)O[C@H]2[C@H](O)[C@H](O)CO[C@]2(O)CO)nnn1Cc1ccccc1 | 649 |
| 36.2 |  | Cc1c(C(=O)OC[C@H]2O[C@H](O)[C@H](O)[C@H]2OCc2ccccc2)nnn1Cc1ccccc1 | 596 |
| 43.5 |  | Cc1c(C(=O)O[C@H]2[C@@H]3OC(C)(C)O[C@@H]3CO[C@]23COC(C)(C)O3)nnn1Cc1ccccc1 | 2750 |
| 65.4 | 1.98 | Cc1c(C(=O)OC[C@H]2O[C@@H]3OC(C)(C)O[C@@H]3[C@H]2OCc2ccccc2)nnn1Cc1ccccc1 | 724 |
| 35.8 |  | Cc1c(C(=O)OC[C@@]2(O)OC[C@@H](O)[C@@H](O)[C@@H]2O)nnn1Cc1ccccc1 | 800 |
| 45.6 |  | Cc1c(C(=O)OC[C@H]2O[C@H](O)[C@H](O)[C@@H](O)[C@H]2O)nnn1Cc1ccccc1 | 25600 |
| 63.6 | 2.2 | CO[C@@H]1O[C@H](COC(=O)c2nnn(Cc3ccccc3)c2C)[C@H]2OC(C)(C)O[C@@H]12 | 837 |
